Article PMC8349895 (Bioorganic & medicinal chemistry letters, 2021)
pEC50: −log10 of the molar value.

What was measured:
hM1 [1] = target: T1, hM1 (Homo sapiens, UniProt P11229); experiment: Calcium mobilization PAM assay in hM1-CHO cells with EC20 acetylcholine; assay type: cell-based; conditions: PAM mode
T1 sequence (P11229 1-460): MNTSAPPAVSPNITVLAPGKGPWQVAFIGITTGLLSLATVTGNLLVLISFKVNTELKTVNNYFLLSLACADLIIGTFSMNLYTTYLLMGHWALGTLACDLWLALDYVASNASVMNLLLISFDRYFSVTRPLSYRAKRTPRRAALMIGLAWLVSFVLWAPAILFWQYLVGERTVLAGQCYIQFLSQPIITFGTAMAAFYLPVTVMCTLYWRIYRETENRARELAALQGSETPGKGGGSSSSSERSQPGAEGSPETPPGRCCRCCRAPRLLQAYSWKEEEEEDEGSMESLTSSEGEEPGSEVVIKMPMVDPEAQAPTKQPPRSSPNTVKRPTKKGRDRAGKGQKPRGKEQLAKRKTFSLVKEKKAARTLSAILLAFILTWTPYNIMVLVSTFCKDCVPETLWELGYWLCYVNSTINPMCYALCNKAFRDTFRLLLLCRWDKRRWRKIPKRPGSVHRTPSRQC

hM1 [2] = target: T1, hM1; experiment: Calcium mobilization agonist mode in hM1-CHO cells, no exogenous ACh; assay type: cell-based; conditions: no exogenous acetylcholine
Procedure, shortened: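 Calcium mobilization in CHO cells expressing human M1, run without added acetylcholine to measure direct agonist activity and derive agonist EC50. Values are means of one to three independent experiments, each run in triplicate.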

[3] = Predicted hepatic clearance, human; assay type: in vitro ADME
hM4 = target: T2, hM4 (Homo sapiens, UniProt P08173); experiment: Calcium mobilization PAM selectivity assay, hM4; assay type: cell-based
T2 sequence (P08173 1-479): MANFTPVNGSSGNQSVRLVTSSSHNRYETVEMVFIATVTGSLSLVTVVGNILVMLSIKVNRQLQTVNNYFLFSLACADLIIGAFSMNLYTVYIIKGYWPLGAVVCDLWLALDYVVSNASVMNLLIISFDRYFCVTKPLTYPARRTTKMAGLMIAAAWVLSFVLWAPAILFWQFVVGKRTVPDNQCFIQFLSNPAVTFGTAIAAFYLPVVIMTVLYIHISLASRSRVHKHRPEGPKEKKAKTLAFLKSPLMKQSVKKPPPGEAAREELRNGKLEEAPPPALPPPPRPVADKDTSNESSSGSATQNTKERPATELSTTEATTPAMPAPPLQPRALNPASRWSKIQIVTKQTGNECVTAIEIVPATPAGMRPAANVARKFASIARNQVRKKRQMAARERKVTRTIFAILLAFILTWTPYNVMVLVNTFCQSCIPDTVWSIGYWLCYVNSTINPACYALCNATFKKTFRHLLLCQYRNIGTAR

[4] = Predicted hepatic clearance, rat; assay type: in vitro ADME

Row | hM1 activity (in words) (hM1 [1]) | hM1 agonist activity (hM1 [2]) | hClhep [3] [mL/min/kg] | pEC50 (hM4) | rClhep [4] [mL/min/kg] | SMILES
1 | inactive |  |  |  |  | Cc1[nH]cc2c1C(=O)N(Cc1c(F)cc(-c3cccc4nn(C)cc34)cc1F)C2 [Compound 25a]
2 |  | devoid of any hM1 agonist activity | 18.6 | < 5.00 | 58.7 | Cn1cc2c(-c3cc(F)c(CN4Cc5cnn(CC6CCCO6)c5C4=O)c(F)c3)cccc2n1 (stereo not drawn) [Compound 20a]
3 | inactive |  |  |  |  | Cn1cc2c(-c3cc(F)c(CN4Cc5ocnc5C4=O)c(F)c3)cccc2n1 [Compound 12b]

The next lines start with the compound.

Row | SMILES | hM1 activity (in words) (hM1 [1]) | hM1 agonist activity (hM1 [2]) | hClhep [3] [mL/min/kg] | pEC50 (hM4) | rClhep [4] [mL/min/kg]
4 | Cn1cc2c(-c3cc(F)c(CN4Cc5nc[nH]c5C4=O)c(F)c3)cccc2n1 [Compound 8a] | inactive |  |  |  | 
5 | Cn1cc2c(-c3cc(F)c(CN4Cc5ncoc5C4=O)c(F)c3)cccc2n1 [Compound 12a] | inactive |  |  |  | 
6 | Cn1cc2cc(-c3ccc(CN4Cc5ncsc5C4=O)c(F)c3)ccc2n1 [Compound 8b] |  | devoid of any hM1 agonist activity | 10.4 | < 5.00 | 43
